Reference: ChEMBL document CHEMBL3259553 (J Med Chem, 2014)
Converted amounts (≈) assume the structure as drawn. The source made the active and inactive calls. The rule behind the calls is not given here.

Columns and labels:
Oryctolagus cuniculus [1] = assay: Antidyslipidemic activity in hypercholesterolemic rabbit model assessed as reduction in lipid level in coadministered with atorvastatin; format: functional, organism-based
Cytochrome P450 3A5 = Cytochrome P450 3A5 (Homo sapiens, UniProt P20815); assay: Inhibition of CYP3A5 (unknown origin); format: ADME
[2] = Solubility of the compound at pH 7.04; conditions: buffer
hERG (KCNH2) = hERG (KCNH2) (Homo sapiens, UniProt Q12809); assay: Inhibition of human ERG
Summary of the method: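 hERG channel blockade was expressed as an IC20.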

[3] = Plasma concentration in thyroidectomized rat at 5 mg/kg, ip measured after 6 hrs; format: ADME, organism-based; set-up: dose 5 mg/kg, route intraperitoneal
Summary of the method: (§1)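 Thyroidectomized rats were dosed intraperitoneally at 5, 20 or 37.5 mg/kg, with 4 rats per group. Vehicle was 4% DMSO, 15% PEG-400 and 81% of 30% HPBCD in phosphate buffer. Cardiac α-MHC hnRNA, in arbitrary units, and plasma concentration were measured 6 h after dosing. Comparators were untreated thyroidectomized rats and euthyroid rats.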

Oryctolagus cuniculus [4] = species: Oryctolagus cuniculus; assay: Toxicity in hypercholesterolemic rabbit model assessed as effect on TSH level; format: organism-based; conditions: in vivo
[5] = Half life in rat at 5 mg/kg, po; format: ADME, organism-based; set-up: dose 5 mg/kg, route oral; conditions: in vivo
Summary of the method: (§2)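 Rat pharmacokinetics after a 5 mg/kg dose given iv, or given orally as a suspension. Values are means with SD from N = 3 rats.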

Oryctolagus cuniculus [6] = species: Oryctolagus cuniculus; assay: Antidyslipidemic activity in hypercholesterolemic rabbit model assessed as reduction in liver triglycerides; format: functional, organism-based
Rattus norvegicus [7] = species: Rattus norvegicus; assay: Antidyslipidemic activity in hypercholesterolemic rat model assessed as reduction in liver triglycerides; format: functional, organism-based
Homo sapiens = assay: Toxicity in healthy human with mildly elevated LDL-C level assessed as reversible reduction in free T4 level at 100 mg, po qd for 2 weeks; format: organism-based; set-up: scale not given: the % may be the effect or the level left; conditions: in vivo, 336 h
Summary of the method: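 Healthy subjects with LDL-C >110 mg/dL received once daily oral doses for 2 weeks in a multiple ascending dose study. Free T3, free T4 and TSH were compared with placebo.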

[8] = Intrinsic clearance in human hepatocytes assessed per million cells; format: ADME, cell-based, Hepatocyte; conditions: read-out: CLH
Mus musculus = assay: Toxicity in diet-induced obese C57Bl/6J mouse model assessed as effect on kidney size at 0.3 to 10 mg/kg, po administered daily for 23 days; format: organism-based; set-up: dose 0.3-10 mg/kg, route oral; conditions: in vivo
Summary of the method: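 C57Bl/6J mice aged six weeks were fed a high fat diet for 34 weeks. Body weight and food intake were monitored. BMD and body composition were assessed on day 22, and laboratory assessments were made at study end.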

Caco-2 = assay: Permeability from basolateral to apical side of human Caco2 cells; format: ADME, cell-based
Rattus norvegicus [9] = species: Rattus norvegicus; assay: Antidyslipidemic activity in hypercholesterolemic rat model assessed as reduction in non-HDL-C level; format: functional, organism-based
Cytochrome P450 2C19 = Cytochrome P450 2C19 (Homo sapiens, UniProt P33261); assay: Inhibition of CYP2C19 (unknown origin); format: ADME
Summary of the method: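 Time-dependent inhibition of the same enzyme was also assessed, with and without NADPH.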

[10] = Plasma concentration in thyroidectomized rat at 20 mg/kg, ip measured after 6 hrs; format: ADME, organism-based; set-up: dose 20 mg/kg, route intraperitoneal; summary of the method: as §1
[11] = Half life in rat at 5 mg/kg, iv; format: ADME, organism-based; set-up: dose 5 mg/kg, route intravenous; conditions: in vivo; summary of the method: as §2

hERG (KCNH2), sequence (Q12809 whole entry): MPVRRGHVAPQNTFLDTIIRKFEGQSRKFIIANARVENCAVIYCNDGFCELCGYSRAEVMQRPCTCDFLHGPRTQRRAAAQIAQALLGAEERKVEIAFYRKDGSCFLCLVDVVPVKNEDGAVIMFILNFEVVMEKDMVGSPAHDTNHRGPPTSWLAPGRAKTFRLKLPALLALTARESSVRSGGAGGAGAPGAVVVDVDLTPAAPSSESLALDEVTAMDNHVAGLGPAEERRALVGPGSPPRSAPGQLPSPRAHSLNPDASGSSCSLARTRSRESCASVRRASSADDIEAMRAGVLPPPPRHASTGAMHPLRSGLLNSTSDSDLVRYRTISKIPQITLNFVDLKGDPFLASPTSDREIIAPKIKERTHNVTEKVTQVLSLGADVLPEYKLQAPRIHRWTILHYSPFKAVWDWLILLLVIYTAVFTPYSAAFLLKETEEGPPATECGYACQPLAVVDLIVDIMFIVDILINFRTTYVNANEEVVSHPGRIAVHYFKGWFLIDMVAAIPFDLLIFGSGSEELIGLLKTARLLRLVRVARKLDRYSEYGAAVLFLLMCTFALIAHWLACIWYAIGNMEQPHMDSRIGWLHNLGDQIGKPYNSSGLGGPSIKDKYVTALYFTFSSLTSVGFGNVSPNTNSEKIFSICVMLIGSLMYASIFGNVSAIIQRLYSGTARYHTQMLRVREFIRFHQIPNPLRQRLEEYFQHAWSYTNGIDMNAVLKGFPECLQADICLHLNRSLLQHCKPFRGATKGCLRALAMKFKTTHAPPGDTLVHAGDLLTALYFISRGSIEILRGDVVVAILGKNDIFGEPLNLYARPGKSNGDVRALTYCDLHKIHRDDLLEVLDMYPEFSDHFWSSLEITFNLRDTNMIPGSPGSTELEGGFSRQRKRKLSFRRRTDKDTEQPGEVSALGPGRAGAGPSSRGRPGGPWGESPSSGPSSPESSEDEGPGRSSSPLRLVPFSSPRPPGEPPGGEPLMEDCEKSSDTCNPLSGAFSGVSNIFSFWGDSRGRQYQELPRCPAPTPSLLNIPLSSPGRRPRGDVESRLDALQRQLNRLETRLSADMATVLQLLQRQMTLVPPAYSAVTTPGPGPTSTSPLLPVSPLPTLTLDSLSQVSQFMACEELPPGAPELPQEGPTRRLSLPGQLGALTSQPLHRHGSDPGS
Cytochrome P450 3A5, sequence (P20815 whole entry): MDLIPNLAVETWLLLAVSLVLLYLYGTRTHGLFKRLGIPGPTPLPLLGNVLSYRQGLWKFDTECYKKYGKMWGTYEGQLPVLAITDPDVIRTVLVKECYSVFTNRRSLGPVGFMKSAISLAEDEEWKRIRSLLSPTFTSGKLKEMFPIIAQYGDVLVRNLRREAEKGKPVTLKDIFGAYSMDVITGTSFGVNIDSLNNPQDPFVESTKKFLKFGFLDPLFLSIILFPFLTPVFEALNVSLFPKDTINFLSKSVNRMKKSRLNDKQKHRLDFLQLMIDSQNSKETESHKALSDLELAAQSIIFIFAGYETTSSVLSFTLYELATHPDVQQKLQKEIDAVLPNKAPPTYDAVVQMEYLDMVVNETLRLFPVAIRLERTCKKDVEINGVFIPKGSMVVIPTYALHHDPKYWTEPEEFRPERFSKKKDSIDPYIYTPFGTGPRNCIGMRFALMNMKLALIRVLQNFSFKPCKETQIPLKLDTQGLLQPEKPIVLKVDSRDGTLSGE
Cytochrome P450 2C19, sequence (P33261 whole entry): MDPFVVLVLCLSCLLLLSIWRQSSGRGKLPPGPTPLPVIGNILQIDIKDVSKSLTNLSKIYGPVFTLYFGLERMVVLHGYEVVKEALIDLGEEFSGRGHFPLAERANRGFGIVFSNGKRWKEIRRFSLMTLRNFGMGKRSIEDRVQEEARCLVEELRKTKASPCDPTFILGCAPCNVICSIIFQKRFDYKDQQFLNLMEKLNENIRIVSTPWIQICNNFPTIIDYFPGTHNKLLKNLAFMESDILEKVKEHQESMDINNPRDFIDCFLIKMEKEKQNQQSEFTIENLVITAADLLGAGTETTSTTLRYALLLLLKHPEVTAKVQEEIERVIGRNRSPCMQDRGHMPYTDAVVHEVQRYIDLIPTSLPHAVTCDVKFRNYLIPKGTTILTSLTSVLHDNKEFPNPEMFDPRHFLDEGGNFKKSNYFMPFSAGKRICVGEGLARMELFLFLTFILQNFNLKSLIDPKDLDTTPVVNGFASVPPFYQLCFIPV

IC50 (Cytochrome P450 3A5): > 50 µM
solubility [2]: 1 µM (≈ 0.435 µg/mL)
concentration at 6 h [3]: 15.4 µM
half-life [5]: 4.08 h
hepatocyte CLint [8]: 1.04 µL/min/1e6 cells
permeability (Caco-2): permeable
IC50 (Cytochrome P450 2C19): > 50 µM
concentration at 6 h [10]: 57 µM
half-life [11]: 3.4 h
Compound: CC(C)c1cc(Oc2c(Cl)cc(-n3nc(C#N)c(=O)[nH]c3=O)cc2Cl)n[nH]c1=O [RESMETIROM]
Activity (Oryctolagus cuniculus [1]): Active
IC20 (hERG (KCNH2)): 30 µM
Activity (Oryctolagus cuniculus [4]): Non-toxic
Activity (Oryctolagus cuniculus [6]): Active
Activity (Rattus norvegicus [7]): Active
Activity (Homo sapiens): 10%
Activity (Mus musculus): Non-toxic
Activity (Rattus norvegicus [9]): Active
